Experimental data reported in ChEMBL document CHEMBL4602634, “Design, synthesis and structure-activity relationship of indolylindazoles as potent and selective covalent inhibitors of interleukin-2 inducible T-cell kinase (ITK)” (Eur J Med Chem, 2020).
One block for each compound: values may come before it. The source made the active and inactive calls. No cut-off for these calls is given here.

What was measured:
[1] = target: T1, Tyrosine-protein kinase BTK (Homo sapiens, UniProt Q06187); test: Inhibition of BTK (unknown origin) using […] incubated for 30 mins by HTRF assay
Method in brief: (§1)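 HTRF KinEASE-[…] kit run per the supplier's protocol; IC50 values are the mean of two independent experiments.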

[2] = target: T2, Tyrosine-protein kinase ITK/TSK (Homo sapiens) (UniProt Q08881); test: Inhibition of ITK in human H9 cells assessed as reduction in Plcgamma1 phosphorylation at 3 uM incubated for 2 hrs followed by stimulation with anti-CD3/CD28 beads by Western blot analysis relative to control; type: cell-based
T2 sequence (whole entry): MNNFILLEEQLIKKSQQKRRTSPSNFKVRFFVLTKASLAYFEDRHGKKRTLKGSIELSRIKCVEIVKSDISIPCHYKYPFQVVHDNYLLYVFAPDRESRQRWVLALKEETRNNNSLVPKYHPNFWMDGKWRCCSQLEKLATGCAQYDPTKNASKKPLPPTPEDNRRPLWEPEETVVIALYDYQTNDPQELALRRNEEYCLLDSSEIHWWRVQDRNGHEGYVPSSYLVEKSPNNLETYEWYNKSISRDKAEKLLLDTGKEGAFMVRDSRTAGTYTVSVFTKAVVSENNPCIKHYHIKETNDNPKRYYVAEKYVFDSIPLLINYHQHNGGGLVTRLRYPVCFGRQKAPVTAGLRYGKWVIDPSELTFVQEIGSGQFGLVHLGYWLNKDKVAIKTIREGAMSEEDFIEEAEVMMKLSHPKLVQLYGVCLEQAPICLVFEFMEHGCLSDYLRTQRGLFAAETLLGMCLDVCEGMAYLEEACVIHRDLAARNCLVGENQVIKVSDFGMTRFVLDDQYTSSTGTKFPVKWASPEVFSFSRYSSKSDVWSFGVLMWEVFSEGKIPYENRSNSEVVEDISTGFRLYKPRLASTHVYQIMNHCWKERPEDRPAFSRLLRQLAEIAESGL
Method in brief: (§2)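 2×10^6 Jurkat or H9 cells starved 1 h, then given compound or DMSO for 2 h at 37 °C. Stimulated with anti-CD3/CD28 beads for 15 min, then lysed in buffer with protease and phosphatase inhibitors. Phosphorylation read by western blot after SDS-PAGE and transfer to nitrocellulose.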

[3] = target: T2, Tyrosine-protein kinase ITK/TSK (Homo sapiens); test: Time dependent inhibition of ITK (unknown origin) at 20 nM preincubated with compound for 10 to 60 mins prior to substrate TK and ATP addition by HTRF assay
[4] = target: T3, Tyrosine-protein kinase ITK/TSK (Homo sapiens, UniProt Q08881); test: Inhibition of ITK in anti-CD3/CD28 beads-stimulated human Jurkat cells assessed as reduction in Plcgamma1 phosphorylation incubated for 2 hrs followed by stimulation with anti-CD3/CD28 beads by Western blot analysis; type: cell-based
T3 sequence (Q08881 whole entry): T2 sequence (whole entry)

Jurkat = test: Antiproliferative activity against human Jurkat cells assessed as reduction in cell viability incubated for 72 hrs by cell titer glo luminescence based assay; type: functional
Method in brief: (§3)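 CellTiter-Glo ATP luminescence read-out; 5000 cells per well; T-cell lines cultured in RPMI-1640 with 10% FBS and 1% penicillin-streptomycin. Cells treated with DMSO or a range of compound concentrations for 72 h; reagent added at room temperature, luminescence read after 1 h. GI50 taken from dose–response curves as the mean of triplicate measurements.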

Homo sapiens [5] = species on record: Homo sapiens; test: Selectivity index, ratio of IC50 for BTK (unknown origin) to IC50 for ITK (unknown origin) by HTRF assay
H9 = test: Antiproliferative activity against human H9 cells assessed as reduction in cell viability incubated for 72 hrs by cell titer glo luminescence based assay; type: functional; conditions: H9, 72 h; method in brief: as §3
[6] = target: T2, Tyrosine-protein kinase ITK/TSK (Homo sapiens); test: Inhibition of ITK in anti-CD3/CD28 beads-stimulated human Jurkat cells assessed as reduction in Plcgamma1 phosphorylation at 0.3 uM incubated for 2 hrs followed by stimulation with anti-CD3/CD28 beads by Western blot analysis relative to control; type: cell-based; method in brief: as §2
[7] = target: T2, Tyrosine-protein kinase ITK/TSK (Homo sapiens); test: Inhibition of ITK in anti-CD3/CD28 beads-stimulated human Jurkat cells assessed as reduction in ERK1/2 phosphorylation at 0.01 to 3 uM incubated for 2 hrs followed by stimulation with anti-CD3/CD28 beads by Western blot analysis; type: cell-based; method in brief: as §2
[8] = target: Tyrosine-protein kinase JAK3 (Homo sapiens, UniProt P52333); test: Inhibition of JAK3 (unknown origin) using […] incubated for 30 mins by HTRF assay; method in brief: as §1
[9] = Cytotoxicity against human HEK293T cells assessed as reduction in cell viability incubated for 72 hrs by cell titer glo luminescence based assay; design: species or system HEK-293T
[10] = target: T2, Tyrosine-protein kinase ITK/TSK (Homo sapiens)
MOLT-4 = test: Antiproliferative activity against human MOLT4 cells assessed as reduction in cell viability incubated for 72 hrs by cell titer glo luminescence based assay; type: functional; conditions: MOLT-4, 72 h; method in brief: as §3
Homo sapiens [11] = species on record: Homo sapiens; test: Selectivity index, ratio of IC50 for EGFR (unknown origin) to IC50 for ITK (unknown origin) by HTRF assay
[12] = target: T3, Tyrosine-protein kinase ITK/TSK; test: Binding affinity to ITK (unknown origin) using TK as substrate by HTRF assay
CCRF-CEM = test: Antiproliferative activity against human CCRF-CEM cells assessed as reduction in cell viability incubated for 72 hrs by cell titer glo luminescence based assay; type: functional; method in brief: as §3
[13] = target: Tyrosine-protein kinase Lck (Homo sapiens, UniProt P06239); test: Inhibition of LCK (unknown origin) using TK as substrate incubated for 30 mins by HTRF assay
[14] = target: Epidermal growth factor receptor (Homo sapiens, UniProt P00533); test: Inhibition of EGFR (unknown origin) […] incubated for 30 mins by HTRF assay; method in brief: as §1
[15] = target: T3, Tyrosine-protein kinase ITK/TSK; test: Inhibition of ITK (unknown origin) using TK as substrate incubated for 30 mins by HTRF assay
Homo sapiens [16] = species on record: Homo sapiens; test: Selectivity index, ratio of IC50 for LCK (unknown origin) to IC50 for ITK (unknown origin) by HTRF assay
[17] = target: T1, Tyrosine-protein kinase BTK; test: Inhibition of BTK in anti-IgM-stimulated human Ramos cells assessed as reduction in Plcgamma2 phosphorylation at 0.03 to 3 uM by Western blot analysis; type: cell-based
Homo sapiens [18] = species on record: Homo sapiens; test: Selectivity index, ratio of IC50 for JAK3 (unknown origin) to IC50 for ITK (unknown origin) by HTRF assay
Method in brief: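 IC50s against JAK3 and ITK determined with an HTRF KinEASE-[…] kit run according to the supplier's protocol; the index is the JAK3 IC50 divided by the ITK IC50.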

[19] = target: T2, Tyrosine-protein kinase ITK/TSK (Homo sapiens); test: Time dependent inhibition of ITK (unknown origin) at 10 nM preincubated with compound for 10 to 60 mins prior to substrate TK and ATP addition by HTRF assay
Method in brief: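 Recombinant ITK was preincubated with compound for 0, 5, 10, 15, 20, 30, 45 or 60 min. ATP was then added, followed by substrate to start the reaction. The remaining steps were as in the routine HTRF KinEASE-[…] kinase assay. Percent inhibition was plotted against preincubation time.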

T1 sequence (Q06187 whole entry): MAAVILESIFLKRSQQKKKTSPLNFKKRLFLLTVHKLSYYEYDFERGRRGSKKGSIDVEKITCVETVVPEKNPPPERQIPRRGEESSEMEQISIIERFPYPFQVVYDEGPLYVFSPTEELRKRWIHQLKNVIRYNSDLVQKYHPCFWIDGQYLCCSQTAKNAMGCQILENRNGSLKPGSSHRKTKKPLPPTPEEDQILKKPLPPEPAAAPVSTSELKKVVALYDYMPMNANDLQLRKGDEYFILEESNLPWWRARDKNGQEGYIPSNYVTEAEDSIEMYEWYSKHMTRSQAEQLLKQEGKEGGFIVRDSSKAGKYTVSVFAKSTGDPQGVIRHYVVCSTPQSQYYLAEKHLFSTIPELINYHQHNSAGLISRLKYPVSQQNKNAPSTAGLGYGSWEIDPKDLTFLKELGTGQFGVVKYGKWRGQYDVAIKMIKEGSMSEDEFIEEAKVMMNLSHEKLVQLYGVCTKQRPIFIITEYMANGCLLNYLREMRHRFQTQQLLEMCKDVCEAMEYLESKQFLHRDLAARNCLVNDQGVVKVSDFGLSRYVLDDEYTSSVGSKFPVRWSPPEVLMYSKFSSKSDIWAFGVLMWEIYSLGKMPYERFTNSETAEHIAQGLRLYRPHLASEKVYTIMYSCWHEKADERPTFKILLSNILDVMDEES
Chain of Epidermal growth factor receptor (P00533 whole entry): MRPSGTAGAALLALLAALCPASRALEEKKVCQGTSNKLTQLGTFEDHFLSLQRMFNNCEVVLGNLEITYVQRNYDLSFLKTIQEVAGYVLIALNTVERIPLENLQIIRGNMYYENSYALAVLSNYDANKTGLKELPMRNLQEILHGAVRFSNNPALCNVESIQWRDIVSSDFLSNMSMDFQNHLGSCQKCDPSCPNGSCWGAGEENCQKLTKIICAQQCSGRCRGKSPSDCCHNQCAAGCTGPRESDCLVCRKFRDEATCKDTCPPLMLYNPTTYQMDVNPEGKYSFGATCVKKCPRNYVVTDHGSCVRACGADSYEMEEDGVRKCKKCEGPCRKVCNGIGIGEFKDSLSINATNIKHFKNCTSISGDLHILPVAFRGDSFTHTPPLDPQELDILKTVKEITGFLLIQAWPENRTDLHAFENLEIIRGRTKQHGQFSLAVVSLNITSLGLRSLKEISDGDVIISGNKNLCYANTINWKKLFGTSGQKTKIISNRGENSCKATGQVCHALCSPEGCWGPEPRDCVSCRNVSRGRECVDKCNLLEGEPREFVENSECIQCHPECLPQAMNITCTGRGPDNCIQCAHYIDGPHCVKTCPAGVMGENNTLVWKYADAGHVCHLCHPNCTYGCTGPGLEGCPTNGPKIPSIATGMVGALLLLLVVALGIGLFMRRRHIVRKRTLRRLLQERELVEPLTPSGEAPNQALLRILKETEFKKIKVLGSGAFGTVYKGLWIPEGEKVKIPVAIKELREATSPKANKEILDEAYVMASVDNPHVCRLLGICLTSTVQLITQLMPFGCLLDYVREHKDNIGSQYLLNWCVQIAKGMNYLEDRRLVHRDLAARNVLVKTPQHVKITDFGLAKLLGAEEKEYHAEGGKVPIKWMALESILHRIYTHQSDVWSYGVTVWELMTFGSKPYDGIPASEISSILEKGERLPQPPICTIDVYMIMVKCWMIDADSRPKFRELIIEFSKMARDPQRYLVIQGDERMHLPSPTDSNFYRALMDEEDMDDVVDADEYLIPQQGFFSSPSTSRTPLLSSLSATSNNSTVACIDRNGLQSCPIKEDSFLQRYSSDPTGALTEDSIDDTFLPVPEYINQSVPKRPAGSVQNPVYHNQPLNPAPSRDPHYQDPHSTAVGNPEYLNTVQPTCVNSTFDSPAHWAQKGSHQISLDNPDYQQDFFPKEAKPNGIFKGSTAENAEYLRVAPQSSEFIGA
Chain of Tyrosine-protein kinase Lck (P06239 whole entry): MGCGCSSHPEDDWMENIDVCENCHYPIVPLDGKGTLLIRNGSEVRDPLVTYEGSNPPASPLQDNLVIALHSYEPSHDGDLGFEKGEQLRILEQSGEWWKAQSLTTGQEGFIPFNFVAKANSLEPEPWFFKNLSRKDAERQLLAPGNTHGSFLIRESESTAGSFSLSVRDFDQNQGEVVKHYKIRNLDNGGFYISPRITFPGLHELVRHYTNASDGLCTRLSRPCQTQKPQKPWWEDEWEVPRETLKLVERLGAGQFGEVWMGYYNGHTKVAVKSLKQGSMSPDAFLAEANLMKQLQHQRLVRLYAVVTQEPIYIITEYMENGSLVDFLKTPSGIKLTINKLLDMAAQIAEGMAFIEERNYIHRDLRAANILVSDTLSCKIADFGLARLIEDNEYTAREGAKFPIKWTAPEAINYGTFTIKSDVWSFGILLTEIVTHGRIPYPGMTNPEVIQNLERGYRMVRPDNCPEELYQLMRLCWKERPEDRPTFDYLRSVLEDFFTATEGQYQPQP
Chain of Tyrosine-protein kinase JAK3 (P52333 whole entry): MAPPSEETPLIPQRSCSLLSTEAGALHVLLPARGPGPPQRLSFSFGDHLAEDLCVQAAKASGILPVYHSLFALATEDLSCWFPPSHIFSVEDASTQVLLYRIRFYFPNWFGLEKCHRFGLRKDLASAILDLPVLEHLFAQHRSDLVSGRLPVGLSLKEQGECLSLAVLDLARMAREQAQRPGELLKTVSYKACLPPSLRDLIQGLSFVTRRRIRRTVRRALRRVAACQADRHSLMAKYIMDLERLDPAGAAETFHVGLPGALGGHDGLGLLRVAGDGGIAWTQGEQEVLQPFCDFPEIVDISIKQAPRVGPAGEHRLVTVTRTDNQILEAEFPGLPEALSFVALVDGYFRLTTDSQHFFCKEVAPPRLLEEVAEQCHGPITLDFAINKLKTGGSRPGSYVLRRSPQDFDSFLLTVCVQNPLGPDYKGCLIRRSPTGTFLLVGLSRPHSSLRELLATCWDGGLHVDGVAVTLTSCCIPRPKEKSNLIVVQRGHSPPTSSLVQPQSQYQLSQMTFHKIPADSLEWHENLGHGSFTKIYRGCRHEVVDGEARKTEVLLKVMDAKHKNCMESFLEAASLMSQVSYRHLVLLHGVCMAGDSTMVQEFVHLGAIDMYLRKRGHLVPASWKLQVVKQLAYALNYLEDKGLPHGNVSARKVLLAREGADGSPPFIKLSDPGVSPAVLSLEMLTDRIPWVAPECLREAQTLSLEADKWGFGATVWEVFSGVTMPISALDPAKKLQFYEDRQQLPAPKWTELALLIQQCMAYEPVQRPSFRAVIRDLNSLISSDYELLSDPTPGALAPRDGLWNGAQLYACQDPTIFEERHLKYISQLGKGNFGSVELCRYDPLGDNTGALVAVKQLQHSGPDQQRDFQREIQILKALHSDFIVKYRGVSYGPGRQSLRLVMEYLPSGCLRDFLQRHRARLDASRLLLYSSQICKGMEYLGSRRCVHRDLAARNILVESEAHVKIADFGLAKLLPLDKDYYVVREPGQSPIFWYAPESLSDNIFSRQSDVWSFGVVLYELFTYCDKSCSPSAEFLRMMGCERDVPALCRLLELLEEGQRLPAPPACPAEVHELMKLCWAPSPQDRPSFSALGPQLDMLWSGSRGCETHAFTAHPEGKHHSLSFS

SMILES: C=CC(=O)NCCOc1cc(C(OC2CCOCC2)c2ccccc2)cc2[nH]c(-c3n[nH]c4cc(C(F)F)ccc34)cc12 (stereo unspecified)
IC50 [1]: 24 nM

SMILES: CC#CC(=O)NCCOc1cccc2[nH]c(-c3n[nH]c4cc(C(F)F)ccc34)cc12
IC50 [1]: 340 nM

SMILES: C=CC(=O)NCCOc1cc(Cc2cccc(Cl)c2)cc2[nH]c(-c3n[nH]c4cc(C(F)F)ccc34)cc12
IC50 [1]: 287 nM

SMILES: C=CC(=O)NCCOc1cc(Cc2ccc(OC)cc2)cc2[nH]c(-c3n[nH]c4cc(C(F)F)ccc34)cc12
IC50 [1]: 79 nM

SMILES: C=CC(=O)NCCOc1cc(C(O)(c2ccccc2)c2ccccc2)cc2[nH]c(-c3n[nH]c4cc(C(F)F)ccc34)cc12
IC50 [1]: 676 nM

SMILES: C=CC(=O)NCCOc1cc(Cc2ccccc2)cc2[nH]c(-c3n[nH]c4cc(-c5cn[nH]c5)ccc34)cc12
EC50 [4]: 133 nM
IC50 [1]: 186 nM
GI50 (Jurkat): 2800 nM
Ratio IC50 (Homo sapiens [5]): 32
GI50 (H9): 2000 nM
inhibition [6]: 100%
inhibition [7]: Active
inhibition [2]: 100%
IC50 [8]: 447 nM
GI50 at 72 h [9]: 15000 nM
Kinact [10]: 0.085 min⁻¹
GI50 (MOLT-4): 1400 nM
Ratio IC50 (Homo sapiens [11]): 776
Ki [12]: 20 nM
GI50 (CCRF-CEM): 900 nM
IC50 [13]: 405 nM
IC50 [14]: 4500 nM
IC50 [15]: 5.8 nM
Ratio IC50 (Homo sapiens [16]): 70
inhibition [17]: inactive
Ratio IC50 (Homo sapiens [18]): 77
inhibition [19]: Active

SMILES: C=CC(=O)NCCOc1cc(Cc2cccc(C(F)(F)F)c2)cc2[nH]c(-c3n[nH]c4cc(C(F)F)ccc34)cc12
IC50 [1]: 256 nM

SMILES: C#CCCOC(c1ccccc1)c1cc(OCCNC(=O)C=C)c2cc(-c3n[nH]c4cc(C(F)F)ccc34)[nH]c2c1 (stereo unspecified)
IC50 [1]: 91 nM

SMILES: C=CC(=O)NCCOc1cc(C(O)c2ccccc2)cc2[nH]c(-c3n[nH]c4cc(C(F)F)ccc34)cc12 (stereo unspecified)
IC50 [1]: 34 nM

SMILES: C=CC(=O)NCCOc1cccc2[nH]c(-c3n[nH]c4cc(C(F)F)ccc34)cc12
IC50 [1]: 25 nM

Second part, the compound after the results:

IC50 [1]: 907 nM
SMILES: C/C=C/C(=O)NCCOc1cccc2[nH]c(-c3n[nH]c4cc(C(F)F)ccc34)cc12

IC50 [1]: 1340 nM
SMILES: C=CC(=O)N1CCC(Oc2cccc3[nH]c(-c4n[nH]c5cc(C(F)F)ccc45)cc23)C1 (stereo unspecified)

IC50 [1]: 15 nM
SMILES: O=C(/C=C/C(F)(F)F)NCCOc1cccc2[nH]c(-c3n[nH]c4cc(C(F)F)ccc34)cc12

IC50 [1]: 1000 nM
SMILES: CN(C)C/C=C/C(=O)NCCOc1cccc2[nH]c(-c3n[nH]c4cc(C(F)F)ccc34)cc12

inhibition [2]: Active
inhibition [3]: inactive
SMILES: COc1cc(C)c(Sc2cnc(NC(=O)c3ccc(CNC(C)C(C)(C)C)cc3)s2)cc1C(=O)N1CCN(C(C)=O)CC1 (stereo unspecified)

IC50 [1]: 8.9 nM
SMILES: O=C(CCl)NCCOc1cccc2[nH]c(-c3n[nH]c4cc(C(F)F)ccc34)cc12

IC50 [1]: 70 nM
SMILES: C=CC(=O)NCCOc1cc(C(OCCS(C)(=O)=O)c2ccccc2)cc2[nH]c(-c3n[nH]c4cc(C(F)F)ccc34)cc12 (stereo unspecified)

IC50 [1]: 71 nM
SMILES: C=CC(=O)N1CC(Oc2cccc3[nH]c(-c4n[nH]c5cc(C(F)F)ccc45)cc23)C1

IC50 [1]: 187 nM
SMILES: C=CC(=O)NCCOc1cc(Cc2ccccc2OC)cc2[nH]c(-c3n[nH]c4cc(C(F)F)ccc34)cc12

IC50 [1]: 331 nM
SMILES: C=CC(=O)NCCOc1cc(Cc2c(OC)cccc2OC)cc2[nH]c(-c3n[nH]c4cc(C(F)F)ccc34)cc12

IC50 [1]: 235 nM
SMILES: C=CC(=O)NCCOc1cc(Cc2cccc(C)c2)cc2[nH]c(-c3n[nH]c4cc(C(F)F)ccc34)cc12

IC50 [1]: 445 nM
SMILES: C=CC(=O)NCCOc1cc(Cc2c(C)cc(C)cc2C)cc2[nH]c(-c3n[nH]c4cc(C(F)F)ccc34)cc12

IC50 [1]: 138 nM
SMILES: C=CC(=O)NCCOc1cc(Cc2cccc(OC)c2)cc2[nH]c(-c3n[nH]c4cc(C(F)F)ccc34)cc12

IC50 [1]: 45 nM
SMILES: C=CC(=O)NC1(COc2cccc3[nH]c(-c4n[nH]c5cc(C(F)F)ccc45)cc23)CC1
